Experimental data reported in ChEMBL document CHEMBL1126875, “Synthesis and LTB4 receptor antagonist activities of the naturally occurring LTB4 receptor antagonist Leucettamine A and related analogues” (J Med Chem, 1993).

What was measured:
[1] = target: T1, Leukotriene B4 receptor 1 (Homo sapiens, UniProt Q15722); assay: Binding affinity against Leukotriene B4 receptor on U-937 cell membrane preparations in competitive binding assay with [3H]LTB4
U-937 [2] = assay: Inhibition of [3H]LTB4 binding in whole cells; conditions: Homo sapiens
[3] = target: T1, Leukotriene B4 receptor 1; assay: Binding affinity against Leukotriene B4 receptor on intact differentiated U-937 cells in competitive binding assay with [3H]LTB4; format: cell-based
Method in brief: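 Differentiated U-937 cells (1.3% DMSO, 3–4 days), washed; 10⁶ intact cells incubated in HBSS with 0.1% ovalbumin and 0.2 nM [³H]LTB₄, 20 min at 0 °C. Nonspecific binding defined with 1 μM unlabeled LTB₄. Filtration then scintillation counting. IC₅₀ converted to Ki by Cheng–Prusoff.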

U-937 [4] = assay: Inhibition of [3H]LTB4 binding in whole cells (U-937); conditions: Homo sapiens

T1 sequence (Q15722 whole entry): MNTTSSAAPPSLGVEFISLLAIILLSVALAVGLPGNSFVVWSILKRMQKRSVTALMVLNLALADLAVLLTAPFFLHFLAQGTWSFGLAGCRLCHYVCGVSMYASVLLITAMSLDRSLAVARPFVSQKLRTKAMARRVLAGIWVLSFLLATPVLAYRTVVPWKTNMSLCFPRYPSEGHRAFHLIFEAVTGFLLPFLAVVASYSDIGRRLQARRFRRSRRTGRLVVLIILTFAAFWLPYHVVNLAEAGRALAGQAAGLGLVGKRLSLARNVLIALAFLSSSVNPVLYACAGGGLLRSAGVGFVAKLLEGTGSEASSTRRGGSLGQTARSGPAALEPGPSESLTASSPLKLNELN

Row | SMILES | Ki [1] [µM] | IC50 (U-937 [2]) [µM] | Ki [3] [µM] | IC50 (U-937 [4]) [µM]
1 | COc1ccc(/C=C/CCCCOc2ccc(C(=O)c3cccc(C(=O)O)c3)cc2CCC(=O)O)cc1 | 0.36 |  |  | 
2 | Cn1c(N)nc(Cc2ccc(CCCCO)cc2)c1Cc1ccccc1 |  | 3.8 | 2.4 | 
3 | Nc1nc(Cc2ccccc2)c(Cc2ccccc2)[nH]1 |  | 13 | 9 | 
4 | Cn1c(N)nc(Cc2ccc3c(c2)OCO3)c1Cc1ccc2c(c1)OCO2 [LEUCETTAMINE A] |  | 5.2 | 3.5 | 
5 | Cn1cc(Cc2ccccc2)nc1N |  | > 100 |  | 
6 | Cc1[nH]c(N)nc1Cc1ccccc1 |  | > 100 |  | 

Other lines, results leading:

Row | Ki [1] [µM] | IC50 (U-937 [2]) [µM] | Ki [3] [µM] | IC50 (U-937 [4]) [µM] | SMILES
7 |  | 40 | 27 |  | COc1cccc(Cc2nc(N)n(C)c2Cc2ccccc2)c1
8 |  |  |  | > 100 | CCCCCCn1c(N)nc(Cc2ccccc2)c1Cc1ccccc1
9 |  | 30 | 19 |  | Cn1c(N)nc(Cc2ccccc2)c1Cc1ccccc1
